Only some compounds are listed: those with a hit (about 2.9% of all), similar ones and a draw of the others.
TRPC4 PAM – allosteric potentiators of mouse TRPC4 channel; HEK293 TRPC4beta/mu-opioid, DAMGO EC20, Fluo-4 Ca2+ flux; active compounds read high; B-score at 10 µM; 310,000 compounds, 0.42% hits; AID 2227; Q9QUQ5;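 active means B-score of calcium response area above 5 SD of library B-scores, with initial fluorescence ratio within 5 SD of library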
TRPC6 inh – blocks the mouse TRPC6 cation channel; B-score at 10 µM; HEK293-TRPC6, membrane potential dye, ACh-evoked depolarization; active compounds read low; AID 2553; 310,000 compounds, 1.1% hits;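 active means B-score under library mean minus 3 SD, initial fluorescence not abnormally high, positive integrated signal ratio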;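 further: B-score derived from integrated fluorescence ratio over the kinetic read; more negative B-score means stronger inhibition of depolarization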
Target sequence (Q61143 whole entry, looked up): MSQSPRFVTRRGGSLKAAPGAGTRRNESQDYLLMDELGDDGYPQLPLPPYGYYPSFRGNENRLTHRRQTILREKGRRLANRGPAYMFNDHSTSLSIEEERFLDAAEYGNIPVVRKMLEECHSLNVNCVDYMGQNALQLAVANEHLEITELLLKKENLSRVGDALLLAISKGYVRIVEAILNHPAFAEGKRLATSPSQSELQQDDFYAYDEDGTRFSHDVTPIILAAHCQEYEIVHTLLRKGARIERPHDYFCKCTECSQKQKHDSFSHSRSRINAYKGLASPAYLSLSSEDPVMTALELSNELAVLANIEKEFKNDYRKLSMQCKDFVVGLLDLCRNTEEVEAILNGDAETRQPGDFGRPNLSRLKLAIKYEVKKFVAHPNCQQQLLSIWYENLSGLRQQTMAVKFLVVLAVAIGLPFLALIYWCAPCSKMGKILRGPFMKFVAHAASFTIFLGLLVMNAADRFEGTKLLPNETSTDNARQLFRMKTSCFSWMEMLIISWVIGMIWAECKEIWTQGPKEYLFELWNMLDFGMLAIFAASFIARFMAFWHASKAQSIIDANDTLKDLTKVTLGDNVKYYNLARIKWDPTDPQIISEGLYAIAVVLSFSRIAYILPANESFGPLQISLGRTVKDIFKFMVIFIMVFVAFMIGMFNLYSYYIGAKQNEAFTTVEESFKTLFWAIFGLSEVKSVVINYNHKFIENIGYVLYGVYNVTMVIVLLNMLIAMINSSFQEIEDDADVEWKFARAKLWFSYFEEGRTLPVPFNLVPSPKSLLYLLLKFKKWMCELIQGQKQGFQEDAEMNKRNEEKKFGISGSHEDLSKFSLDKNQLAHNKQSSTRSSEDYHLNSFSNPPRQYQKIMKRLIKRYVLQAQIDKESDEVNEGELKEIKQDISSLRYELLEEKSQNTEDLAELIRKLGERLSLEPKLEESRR
Kir21 inh – blocks the mouse Kir2.1 inward-rectifier potassium channel; P35561; HEK293-Kir2.1, FluxOR thallium flux fluorescence; active compounds read low; B-score at 10 µM; 310,000 compounds, 0.85% hits; AID 1672;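 active means fluorescence ratio B-score at or below minus 3 SD of library scores, with starting-brightness B-score within 2 SD, cut at about -4.2 in these data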;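 further: channel flux triggered by added potassium and thallium sulfate stimulus; B-score of peak minus minimum fluorescence over baseline after thallium stimulus; more negative B-score means stronger Kir2.1 block with less thallium influx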
TRPC4 inh – TRPC4 (mouse) channel inhibition | HEK293 TRPC4beta/mu-opioid, DAMGO-evoked Fluo4 calcium flux; active compounds read low | B-score at 10 µM | 300,000 compounds, 0.39% hits | AID 2247;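 active means B-score over 3 SD under the library average, no early fluorescence shift, positive overall ratio signal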
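System: stable TRPC4beta/mu-opioid receptor HEK293 cells; Dosing: single-point compound dosing; Measured by: Fluo4 Ca2+ flux fluorescence; Read-out basis: per-well B score of integrated baseline-normalized Fluo4 ratio.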
TRPC6 act – activators of mouse TRPC6 channel. Q61143. HEK293-TRPC6 membrane potential dye fluorescence; active compounds read high. B-score at 10 µM. 310,000 compounds, 0.13% hits;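 active means B-score of the integrated fluorescence ratio above library mean plus 3 SD, and starting fluorescence ratio within library mean plus 5 SD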;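 further: higher score means more depolarization so channel activation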
TRPC4 act – TRPC4 (mouse) channel activation. Q9QUQ5. HEK293 TRPC4beta/mu-opioid, Fluo4 calcium fluorescence; active compounds read high. B-score at 10 µM. 310,000 compounds, 0.49% hits. AID 2237;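 active means B-score above 5 SD of library B-scores, and initial fluorescence ratio not above library mean plus 5 SD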;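 further: positive B-score marks a calcium rise read as TRPC4 activation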
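System – HEK293 cells stably co-expressing mouse TRPC4beta and mu-opioid receptor · Signal – Fluo4 calcium-sensitive dye fluorescence, kinetic, 1 Hz baseline · Benchmarks – buffer (low) and maximal DAMGO (high) · Read-out – B score of integrated fluorescence ratio per well · Incubation – dye loading 45 min room temperature, 110 s kinetic read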
TRPC4 spec 2 – mouse TRPC4 off-target activity of TRPC6 inhibitors, second screen; shares compounds with TRPC6 inh; HEK293 TRPC4/MOR, membrane potential dye fluorescence; channel activated by saturating DAMGO dose; inhibition, % at 10 µM; 920 compounds, 42% hits; AID 2776;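 active means compounds whose fluorescence signal differed from control wells by over 3 SD, either direction, in both duplicate plates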
TRPC4 spec – tests whether TRPC6 inhibitors also affect mouse TRPC4. shares compounds with TRPC6 inh. HEK293 TRPC4/mu-opioid, membrane potential fluorescence. activity change, negative = inhibition, % at 10 µM. 920 compounds, 61% hits;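 active means rise or fall in signal beyond 3 SD of buffer-only wells in both replicate plates, either sign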;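 further: integrated kinetic ratio of fluorescence range over baseline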
HEK293 MPD ctr 2-1 – parental HEK293 nonspecific activity of TRPC6 inhibitors, second screen; 920 compounds, 31% hits; parental HEK293 membrane potential dye fluorescence; maximal acetylcholine challenge after compound addition; shares compounds with TRPC6 inh; signal change vs control, % at 10 µM;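 active means membrane potential signal moving either way by over 3 SD of the maximum-effect control, in both duplicate plates, meaning non-specific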
HEK293 MPD ctr-1 – counter-screen for TRPC6 inhibitors: effect in parental HEK293 cells; parental HEK293 membrane potential dye fluorescence; shares compounds with TRPC6 inh; AID 2780; membrane potential signal change, % at 10 µM; 920 compounds, 60% hits;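 active means membrane potential signal shifting up or down by more than 3 SD of buffer-only wells, on both duplicate plates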
HEK293 MPD ctr-2 – counter-screen for TRPC6 modulators: effect in parental HEK293 cells; shares compounds with TRPC6 inh; membrane potential dye fluorescence; membrane potential signal change, % at 10 µM; 2,400 compounds, 51% hits;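 active means membrane potential signal moves up or down beyond 5 SD from buffer-only wells, on both duplicate plates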
HEK293 MPD ctr 2-2 – second check of TRPC6 modulator effects in parental HEK293 cells. inhibition, % at 10 µM. membrane potential dye fluorescence; after compound, maximal acetylcholine stimulation. 2,400 compounds, 14% hits. AID 488926. shares compounds with TRPC6 inh;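 active means membrane potential signal drops by more than 5 SD from the mean control signal, in both duplicate plates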
TRPC4/MOR mod – tests whether TRPC6 modulators also affect mouse TRPC4; HEK293 TRPC4/mu-opioid, membrane potential fluorescence; 2,400 compounds, 69% hits; shares compounds with TRPC6 inh; percent change from control (negative = decrease, positive = increase), % at 10 µM;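 active means membrane potential signal moved up or down beyond 5 SD of buffer control wells, in both duplicate plates, actives on both sides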
TRPC4 ctr inh 2 – second check of whether TRPC6 modulators also affect mouse TRPC4; 2,400 compounds, 55% hits; AID 488928; shares compounds with TRPC6 inh; HEK293 TRPC4/mu-opioid, membrane potential dye fluorescence; stimulated with maximal-effect DAMGO; inhibition, % at 10 µM;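 active means drop in membrane potential signal beyond 5 SD of the control wells in both duplicate plates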;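 further: TRPC4 counter screen for TRPC6 hits run under conditions tuned for TRPC6 not TRPC4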
TRPC6 inh conf – mouse TRPC6 inhibitor confirmation | shares compounds with TRPC6 inh | HEK293-TRPC6, membrane potential dye, ACh-evoked depolarization | inhibition, % at 10 µM | 3,300 compounds, 43% hits | AID 488960;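 active means fluorescence ratio falls more than 5 SD below the full-stimulation control mean, in both duplicate runs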;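 further: integrated fluorescence ratio of peak minus minimum over baseline after agonist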
TRPC6 act confirm – mouse TRPC6 activator confirmation | HEK293-TRPC6 membrane potential dye fluorescence, FDSS | AID 488961 | shares compounds with TRPC6 inh | activation, % at 10 µM | 2,800 compounds, 11% hits;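 active means ratio signal rise beyond 5 SD above unstimulated control wells' mean, seen in both duplicate runs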
Large screens that a line does not name were inactive (follow-up assays come after a bar, where shown).

C/C(=N\Nc1ccc2nncn2n1)c1ccccn1	TRPC6 inh -7.4 | TRPC4 spec 2 71% | TRPC4 spec -36% | HEK293 MPD ctr 2-1 inactive | HEK293 MPD ctr-1 -522% | TRPC6 inh conf 84% | TRPC6 act confirm inactive
COc1ccc(C(c2nnnn2CCc2ccccc2)N2CCN(C3CCCC3)CC2)cc1 (stereo not drawn)	none
CCCC[n+]1c2ccccc2cc2ccccc21	TRPC6 inh -6.3, TRPC4 inh -5 | HEK293 MPD ctr-2 -170% | HEK293 MPD ctr 2-2 inactive | TRPC4/MOR mod -100% | TRPC4 ctr inh 2 74% | TRPC6 inh conf 56% | TRPC6 act confirm inactive
NC(=O)CCCn1c(C(=O)c2ccc(Cl)cc2)c2ccc(C(F)(F)F)cc2[n+]1[O-]	none
CCOC(=O)C1(CCOc2ccccc2)CCN(Cc2ccc(O)cc2)CC1	none
Cc1cccc2sc(N(CCCN(C)C)C(=O)c3ccc4ncsc4c3)nc12	TRPC6 inh -5.03 | HEK293 MPD ctr-2 inactive | HEK293 MPD ctr 2-2 inactive | TRPC4/MOR mod inactive | TRPC4 ctr inh 2 78.0% | TRPC6 inh conf 45.0% | TRPC6 act confirm inactive
Cc1c(Cl)c([N+](=O)[O-])nn1CCCC(=O)Nc1c(Cl)cccc1Cl	none
C=CCn1c(=N)n(CC(=O)c2ccc(Cl)cc2)c2ccccc21	TRPC6 inh -5.9 | HEK293 MPD ctr-2 inactive | HEK293 MPD ctr 2-2 inactive | TRPC4/MOR mod 36% | TRPC4 ctr inh 2 93% | TRPC6 inh conf 58%
O=C(O)c1cccc2c3c([nH]c12)CCCC3	none
CCn1c(SCC(N)=O)nc2sc3c(c2c1=O)CCN(C)C3	TRPC6 inh -6 | HEK293 MPD ctr-2 -203% | HEK293 MPD ctr 2-2 inactive | TRPC4/MOR mod -36% | TRPC4 ctr inh 2 36% | TRPC6 inh conf 44% | TRPC6 act confirm inactive
CC1(NC(=O)CCc2nc3sc4c(c3c(=O)[nH]2)CCCC4)CCS(=O)(=O)C1 (stereo not drawn)	none
CC(=O)Oc1c(/C=C(\C#N)C(N)=O)[nH]c2ccccc12	Kir21 inh -5, TRPC6 act 27 | HEK293 MPD ctr-2 657% | HEK293 MPD ctr 2-2 inactive | TRPC4/MOR mod 170% | TRPC4 ctr inh 2 inactive | TRPC6 inh conf inactive | TRPC6 act confirm 170%
O=C(CC(c1ccccc1O)N1CCCCC1)N1CCCCC1 (stereo not drawn)	TRPC6 inh -9.74 | TRPC4 spec 2 inactive | TRPC4 spec 3.6% | HEK293 MPD ctr 2-1 inactive | HEK293 MPD ctr-1 4.8% | TRPC6 inh conf 62.6%
Cc1ccc(S(=O)(=O)Cc2ccc(C(=O)N3CCN(c4cc(C)ccc4C)CC3)o2)cc1	none
CC(C)(C)c1cc(CCC(=O)NCCc2ccccn2)cc(C(C)(C)C)c1O	none
O=C(CSC(=S)N1CCCC1)NCC(=O)Nc1ccccc1Br	none
COC(=O)c1c(N2C(=O)Nc3ccccc3N2O)sc2c1CCCC2	TRPC6 act 11.8 | HEK293 MPD ctr-2 155.0% | HEK293 MPD ctr 2-2 inactive | TRPC4/MOR mod 18.5% | TRPC4 ctr inh 2 inactive | TRPC6 inh conf inactive | TRPC6 act confirm 75.5%
Clc1ccc2c(c1)C(N1CCNCC1)Cc1ccccc1S2 (stereo not drawn)	TRPC6 inh -5.44, Kir21 inh -13.6 | HEK293 MPD ctr-2 inactive | HEK293 MPD ctr 2-2 inactive | TRPC4/MOR mod inactive | TRPC4 ctr inh 2 74.0% | TRPC6 inh conf 64.0% | TRPC6 act confirm inactive
CCOC(=O)N1CCN(C(=O)CN2C(=O)COc3ccc(C(C)(C)C)cc32)CC1	TRPC6 inh -6.29 | HEK293 MPD ctr-2 94.5% | HEK293 MPD ctr 2-2 inactive | TRPC4/MOR mod 17.5% | TRPC4 ctr inh 2 inactive | TRPC6 inh conf 54.5%
O=C(O)CCCCCN1C(=O)C(O)=C(C(=O)/C=C/c2ccccc2)C1c1cccc([N+](=O)[O-])c1 (stereo not drawn)	TRPC6 act 17 | HEK293 MPD ctr-2 inactive | HEK293 MPD ctr 2-2 inactive | TRPC4/MOR mod 9.5% | TRPC4 ctr inh 2 inactive | TRPC6 inh conf inactive | TRPC6 act confirm 39%
Cc1cc(CSC(=N)N)c(CSC(=N)N)cc1C	TRPC6 inh -6.8, TRPC4 act 130 | HEK293 MPD ctr-2 -264% | HEK293 MPD ctr 2-2 58% | TRPC4/MOR mod -36% | TRPC4 ctr inh 2 inactive | TRPC6 inh conf 47% | TRPC6 act confirm inactive
O=C(OCCN1CCCCC1)C1(c2ccccc2)CCCC1	TRPC6 inh -7.36 | TRPC4 spec 2 inactive | TRPC4 spec 19.3% | HEK293 MPD ctr 2-1 21.0% | HEK293 MPD ctr-1 16.1% | TRPC6 inh conf 83.0%
CN(C)CCCN(C(=O)COc1ccccc1)c1nc2c(F)cccc2s1	TRPC6 inh -5 | HEK293 MPD ctr-2 inactive | HEK293 MPD ctr 2-2 inactive | TRPC4/MOR mod -16% | TRPC4 ctr inh 2 84% | TRPC6 inh conf 38% | TRPC6 act confirm inactive
CCCCOC(=O)Nc1nnc(Cc2ccc(Cl)cc2)s1	none
